Legend:
Rattus norvegicus [1] = test: The treatment period of compound (microg of Fe/15h) for urinary excretion of Iron after peroral administration to the rats; format: functional, Urine
Method in brief: (§1)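 Unloaded normal rats in metabolic cages act as their own controls. Food is withdrawn at 5 p.m. on both days. Control day: 1 mL distilled water po, urine collected until 8 a.m. (15 h), food returned, urine analyzed for iron. Treatment day: chelator 1 mmol/kg po in 1 mL distilled water, then another 15 h urine collection for iron analysis.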

Rattus norvegicus [2] = test: The treatment period of compound (microg of Fe/15h) for urinary excretion of Iron after intravenous administration to the rats; format: functional, Urine
Method in brief: (§2)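 Unloaded normal rats, each serving as its own control, housed in metabolic cages. Control day: 1 mL distilled water/200 g body weight iv, urine collected 15 h (5 p.m.–8 a.m.) and analyzed for iron. Next day: chelator 0.2 mmol/kg iv by tail vein under ether anesthesia in 1 mL deionized water, pH about 7 with sodium bicarbonate; urine again collected 15 h for iron.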

Rattus norvegicus [3] = test: The control period of compound (microg of Fe/15h) for urinary excretion of Iron after intravenous administration to the rats; format: functional, Urine; method in brief: as §2
Rattus norvegicus [4] = test: The control period of compound (microg of Fe/15h) for urinary excretion of Iron after peroral administration to the rats; format: functional, Urine; method in brief: as §1
Rattus norvegicus [5] = test: The control period of compound (microg of Fe/h) for biliary excretion of Iron after intravenous administration to the rats; format: functional, Bile
Method in brief: (§3)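 Normal (untreated) rats under pentobarbital anesthesia, bile duct cannulated with PE-10 tubing. Bile collected 30 min for the control rate, then chelator given 0.2 mmol/kg iv by tail vein in deionized water, pH about 7 with sodium bicarbonate, and bile collected a further 2 h. Bile mass measured and iron determined by atomic absorption spectrometry; rate expressed per hour. Controls received pentobarbital only.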

Rattus norvegicus [6] = test: The treatment period of compound (microg of Fe/h) for biliary excretion of Iron after intravenous administration to the rats; format: functional, Bile; method in brief: as §3

SMILES	Treatment period (Rattus norvegicus [1])	Treatment period (Rattus norvegicus [2])	Control period (Rattus norvegicus [3])	Control period (Rattus norvegicus [4])	Control period (Rattus norvegicus [5])	Treatment period (Rattus norvegicus [6])
Cn1cc(O)c(=O)cc1C(=O)O	6740 ng of Fe/15 h	6830 ng of Fe/15 h	410 ng of Fe/15 h	497 ng of Fe/15 h	0.34	5.87
O=C(O)c1cc(=O)c(O)co1	–	–	–	–	0.35	0.46
O=c1cc(CO)n(CCS(=O)(=O)O)cc1O	350 ng of Fe/15 h	2200 ng of Fe/15 h	504 ng of Fe/15 h	296 ng of Fe/15 h	0.35	9.96
Cc1c(O)c(=O)ccn1C [DEFERIPRONE]	17400 ng of Fe/15 h	8370 ng of Fe/15 h	490 ng of Fe/15 h	400 ng of Fe/15 h	0.36	4.78
O=c1cc(CO)occ1O [KOJIC ACID]	–	–	–	–	0.31	0.28

From ChEMBL document CHEMBL1127750, “Enhancement of iron excretion via monoanionic 3-hydroxypyrid-4-ones” (1994)
